# This is a sample that favours compounds with a hit; in the whole collection about 4.4% have one here.
# AI-2 QS mod: modulates the Vibrio harveyi AI-2 quorum sensing system | Vibrio harveyi JMH597 AI-2 luminescence/OD600 ratio, 9 h; hits give low values; strain lacks LuxN and CqsS sensors; 0 = neutral-control median | activity change, % at 7.5 µM | hit rate 0.4% among 300,000; in the data active = activity change below about -75%, passing the limit was not always enough;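 note: luminescence divided by OD600 gain over 9 h not by final OD600 alone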
# Tb MetRS inh: blocks T. brucei methionyl-tRNA synthetase activity | inhibition, % at 11.9 µM | AID 624268 | purified T. brucei MetRS, ATP depletion, Kinase-Glo luminescence | hit rate 0.4% among 360,000;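 active = inhibition above a per-plate cutoff of the control wells' mean inhibition plus 3 SD, cut at about 5.5% in these data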;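 note: 0% = DMSO wells median and 100% = median of wells with control inhibitor compound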
#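 Assay system: T. brucei methionyl-tRNA synthetase, purified | Medium: HEPES buffer with MgCl2, KCl, DTT, spermine, BSA, pyrophosphatase | Compound: 11.9 µM single point | Incubation: 15 min enzyme-compound preincubation, 2 h reaction, 10 min detection, 25 °C | Measured by: Kinase-Glo luciferase luminescence reporting remaining unconsumed ATP | Measure: % inhibition normalized to control-well medians | Replication: Singlicate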
# HTR2A ag: activates the mouse 5-HT2A serotonin receptor | hit rate 0.66% among 360,000 | P35363 | activation, % at 7.6 µM | CHO-K1 mHTR2A beta-arrestin complementation, luminescence; percent of 30 µM serotonin response;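 active = activation above a run cutoff, the mean activation of all tested compounds plus 3 SD, cut at about 14% in these data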;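 note: 0% = plate median of compound wells and 100% = 30 µM serotonin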
# AHR act: human AHR activation; AHR-responsive luciferase reporter cells, luminescence; hit rate 2.5% among 320,000; P35869; activation, % at 5 µM; in the data active = activation above about 47%;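 note: 0% = vehicle wells and 100% = reference agonist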
# MsrA inh: inhibitors of bovine MsrA; purified bovine MsrA, absorbance read-out; inhibition, % at 15.5 µM; hit rate 0.75% among 360,000; AID 651718; in the data active = inhibition above about 4.5%;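 note: 0% = vehicle wells with enzyme and 100% = reference inhibitor wells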
# MsrA act: activates bovine MsrA enzyme. hit rate 0.3% among 360,000. purified bovine MsrA, absorbance read-out. activation, % at 10.6 µM; in the data active = activation above about 7.5%;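 note: 0% = vehicle and 100% = reference activator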
# TbMetRS confirm: Trypanosoma brucei MetRS inhibition confirmed; shares compounds with Tb MetRS inh; T. brucei MetRS enzyme, luminescence (ATP depletion); inhibition, % at 11.9 µM; hit rate 93% among 1,400; in the data active = inhibition above about 7%
# Jurkat cytotox: counter-screen for T. brucei MetRS inhibitors: Jurkat cell cytotoxicity | shares compounds with Tb MetRS inh | inhibition, % at 8.3 µM | hit rate 12% among 1,400 | Jurkat cells viability, ATP luminescence; in the data active = inhibition above about 15%;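 note: 0% = vehicle and 100% = reference inhibitor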
# Tb MetRS inh FP: T. brucei MetRS inhibition, orthogonal assay; AID 651607; hit rate 44% among 1,400; shares compounds with Tb MetRS inh; purified T. brucei MetRS, fluorescence polarization; inhibition, % at 11.9 µM; in the data active = inhibition above about 17%;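 note: 0% = vehicle wells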
# Starred values were filed as active, the others as inactive; nt = no result given.
SMILES,AI-2 QS mod,Tb MetRS inh,HTR2A ag,AHR act,MsrA inh,MsrA act,TbMetRS confirm,Jurkat cytotox,Tb MetRS inh FP
Cc1cccc(CN2CCN(C3CN(C4CCCCC4)S(=O)(=O)C3)CC2)c1 (centres undefined),nt,-1.6,2.8,nt,0.3,-12.7,nt,nt,nt
COc1ccc(-c2cn(Cc3ccc(C(=O)c4ccccc4)cc3)nn2)cc1,16.1,nt,nt,5.1,2.1,nt,nt,nt,nt
COc1ccc(OC)c(Nc2nc(-c3sc(C)nc3C)cs2)c1,6.6,0.2,-8.2,33.8,0.0,-3.8,nt,nt,nt
O=C(N/N=C/c1ccncc1)c1cnccn1,19.6,0.1,0.3,2.0,1.0,-3.5,nt,nt,nt
CCOc1cccc(CN2CCC(CCC(=O)NC3CC3)CC2)c1O,-5.5,-0.8,-3.3,3.5,-0.1,-1.8,nt,nt,nt
C/C(CC(=O)Nc1cccc(C(F)(F)F)c1)=N\NC(=O)c1cnccn1,2.0,-0.4,-0.8,9.1,0.3,-3.1,nt,nt,nt
COc1ccc(N2CCC(CNC(=O)Nc3ccc(Cl)cc3)C2)cc1 (centres undefined),3.6,13.8*,-5.9,3.9,-0.5,-1.4,28.7*,10.9,25.4*
Cc1ccc(-c2nc3ccccc3s2)cc1S(=O)(=O)N1CCOCC1,-12.2,-0.4,-1.9,11.4,0.1,-4.4,nt,nt,nt
O=C1CC(N(CCc2ccccc2)C(=S)Nc2ccccc2)C(=O)N1c1ccc(F)cc1 (centres undefined),39.1,22.9*,0.4,3.4,0.5,-5.1,32.3*,1.2,8.8
COc1cc(CNc2nc3ccccc3[nH]2)cc(OC)c1OC,3.9,15.8*,-5.6,-0.1,-1.2,-0.4,31.8*,11.0,8.8
c1ccc2[nH]c(NCc3ccc4c(c3)OCO4)nc2c1,1.8,18.0*,-3.3,16.9,0.2,-3.8,30.4*,3.1,14.4
COc1cc(C(=O)NCC(c2ccccc2)N(C)C)ccc1OCc1c(C)noc1C (centres undefined),nt,-0.2,-18.0,-0.2,0.0,-4.3,nt,nt,nt
Nc1nc2ccccc2n1CCOc1ccc(F)cc1,20.8,49.3*,-8.7,2.8,0.1,-1.4,72.2*,16.9*,44.6*
C[C@H](CO)N1C[C@H](C)[C@@H](CN(C)C(=O)Nc2ccc(C(C)(C)C)cc2)OCc2cn(nn2)CCCC1=O,nt,nt,nt,nt,-0.2,nt,nt,nt,nt
O=C(Nc1ccc(Cl)cc1)N1CCN(c2ccc3nnc(-c4ccc(F)cc4)n3n2)CC1,18.6,-0.8,-2.2,-3.7,0.0,-5.3,nt,nt,nt
Cc1ccc(NC(=O)c2ccc(-n3cncn3)c([N+](=O)[O-])c2)cc1F,28.3,13.0*,1.3,2.8,0.9,-5.1,56.3*,1.2,24.8*
C[C@H](CO)N1C[C@H](C)[C@@H](CN(C)S(=O)(=O)c2cccs2)Oc2c(NC(=O)Nc3ccccc3)cccc2C1=O,nt,20.2*,4.2,-0.4,0.4,-1.9,53.4*,-3.8,24.8*
O=C(C=Cc1ccccc1)c1c[nH]c2ccccc2c1=O,nt,36.6*,-1.8,nt,3.8,-11.3,77.9*,93.3*,56.4*
COc1cc(-n2c(C)cc(O)cc2=O)ccc1Cl,nt,nt,nt,nt,-0.5,nt,nt,nt,nt
O=C(NCCSCc1ccco1)Nc1ccc(Cl)cc1,4.9,6.4*,-4.5,15.5,1.2,-6.9,15.9*,4.3,7.7
O=C(NNC(=O)c1ccc(-n2cncn2)c([N+](=O)[O-])c1)c1ccc(Cl)cc1,nt,59.5*,7.1,4.7,1.9,-12.8,81.7*,1.1,64.7*
C[C@H](NC(=O)c1ccc(Cl)cc1)C(=O)OCn1nnc2ccccc2c1=O,nt,-0.5,7.1,0.0,0.4,-4.6,nt,nt,nt
Cc1nc2ccc(NS(=O)(=O)c3ccc(F)c(F)c3F)cc2s1,nt,-0.2,0.0,4.9,-0.7,-2.0,nt,nt,nt
c1coc(-c2ccnc(-n3cccc3)n2)c1,9.3,-0.1,-4.2,3.0,0.7,-4.0,nt,nt,nt
O=C(Nc1ccc(F)cc1)c1ccc(-n2cncn2)c([N+](=O)[O-])c1,22.3,33.5*,-1.3,-4.7,-0.2,-7.0,47.8*,21.5*,27.7*
SMILES,AI-2 QS mod,Tb MetRS inh,HTR2A ag,AHR act,MsrA inh,MsrA act,TbMetRS confirm,Jurkat cytotox,Tb MetRS inh FP
O=C(COC(=O)C1CCN(c2ccc(C(F)(F)F)cn2)CC1)Nc1cccc(F)c1,17.4,6.0*,-5.6,4.3,0.7,0.5,19.3*,0.4,5.7
c1ccc(CNc2nc3ccccc3[nH]2)cc1,-10.1,25.7*,0.5,9.9,0.6,-1.1,34.9*,8.8,19.9*
O=C(CNc1cc(S(=O)(=O)N2CCOCC2)ccc1NCC1CCCO1)Nc1ccccc1F (centres undefined),0.6,10.5*,-6.9,-4.0,-1.3,-7.4,4.2,-1.1,-5.2
C[C@H]1C=C(C(=O)NCc2nc3ccccc3[nH]2)O[C@@H](OCCCCO)C1,19.5,14.0*,4.3,-0.4,-0.1,-2.2,54.1*,0.2,27.1*
CC(C)(C)[C@H]1C=C(C(=O)NCc2nc3ccccc3[nH]2)O[C@@H](OCCCCO)C1,20.7,57.0*,-6.6,3.2,-0.3,-3.8,96.5*,-6.2,60.9*
O=C(CSC1=NS(=O)(=O)c2ccccc2N1)Nc1nccs1,12.6,-0.2,2.1,4.6,0.3,-2.4,nt,nt,nt
O=C(CN1CCCc2ccccc21)Nc1cccc(S(=O)(=O)N2CCOCC2)c1,nt,6.7*,4.3,nt,0.6,-6.0,12.4*,3.6,11.8
CC1=NN(c2ccc(F)cc2)C(=O)C1C(c1cccc(O)c1)c1c(C)[nH]n(-c2ccc(F)cc2)c1=O (centres undefined),52.5,18.5*,-3.8,31.7,-1.5,-3.8,3.0,-6.3,2.5
Clc1cc(Br)ccc1OCCCn1ccnc1,10.0,9.9*,1.8,38.7,-1.0,0.6,17.0*,5.0,12.1
Cc1ccc2nc(/C(C#N)=C/c3ccc(-c4ccccc4C(=O)O)o3)[nH]c2c1,2.3,6.0*,4.8,30.4,0.6,-1.5,21.7*,4.2,4.0
O=C(NNC(=O)c1ccc(-n2cncn2)c([N+](=O)[O-])c1)c1cccc(Cl)c1,18.0,35.3*,-5.5,4.2,1.3,-2.6,59.2*,5.8,31.2*
O=C(CC(=O)Nc1ccc(Br)cc1)Nc1ccc(Br)cc1,7.6,7.0*,-1.3,23.2,1.2,-4.8,11.3*,-3.4,10.1

# Screening results deposited in PubChem by several laboratories.
